From ChEMBL document CHEMBL2380295, “Structure-activity studies on the side chain of a simplified analog of aplysiatoxin (aplog-1) with anti-proliferative activity” (Bioorg Med Chem, 2013)

Legend:
[1] = Cytotoxicity against human Raji cells assessed as cell viability at 10^-6 M; assay type: cell-based; conditions: read-out: Activity
[2] = Cytotoxicity against human Raji cells assessed as cell viability at 10^-7 M; assay type: cell-based; conditions: read-out: Activity
Human gammaherpesvirus 4 [3] = assay: Induction of EBV-early antigen expressed in human Raji cells at 10^-6 M after 48 hrs by immunofluorescence assay relative to control; assay type: organism-based; conditions: human gammaherpesvirus 4, raji, 1 µM
Outline: (§1)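 Raji B-lymphoblastoid cells (5 × 10^5/mL) in RPMI 1640 with 10% FBS, with 4 mM sodium n-butyrate as synergist and test compound at 10^-7 or 10^-6 M (final DMSO 0.4%). Incubated 48 h at 37 °C under 5% CO2. Smears were stained by indirect immunofluorescence using NPC patient serum and FITC anti-human IgG. At least 500 cells counted; % EA-positive recorded; n = 3, SEM.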

Human gammaherpesvirus 4 [4] = assay: Induction of EBV-early antigen expressed in human Raji cells at 10^-7 M after 48 hrs by immunofluorescence assay relative to control; assay type: organism-based; conditions: human gammaherpesvirus 4, raji, 0.1 µM; outline: as §1
PC-3 = assay: Growth inhibition of human PC3 cells after 48 hrs by sulforhodamine B assay; assay type: functional; conditions: PC-3, 48 h
Outline: (§2)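 Yamori 39-line human cancer panel, NCI method with modifications. Cells plated in RPMI 1640 plus 5% FBS, attached overnight, then exposed 48 h to compound at 10^-8, 10^-7, 10^-6, 10^-5 and 10^-4 M. Sulforhodamine B staining read at 525 nm; % growth = 100[(T−T0)/(C−T0)] from duplicate-point averages, with T0 the time-zero absorbance. GI50 is the concentration giving 50.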

DU-145 = assay: Growth inhibition of human DU145 cells after 48 hrs by sulforhodamine B assay; assay type: functional; conditions: DU-145, 48 h; outline: as §2
MKN-74 = assay: Growth inhibition of human MKN74 cells after 48 hrs by sulforhodamine B assay; assay type: functional; conditions: MKN-74, 48 h; outline: as §2
MKN-28 = assay: Growth inhibition of human MKN28 cells after 48 hrs by sulforhodamine B assay; assay type: functional; conditions: MKN-28, 48 h; outline: as §2
MKN-45 = assay: Growth inhibition of human MKN45 cells after 48 hrs by sulforhodamine B assay; assay type: functional; conditions: MKN-45, 48 h; outline: as §2
MKN-7 = assay: Growth inhibition of human MKN7 cells after 48 hrs by sulforhodamine B assay; assay type: functional; conditions: MKN-7, 48 h; outline: as §2
St-4 = assay: Growth inhibition of human St-4 cells after 48 hrs by sulforhodamine B assay; assay type: functional; conditions: St-4, 48 h; outline: as §2
[5] = Growth inhibition of human MKN1 cells after 48 hrs by sulforhodamine B assay; assay type: functional; conditions: MKN-1, 48 h; outline: as §2
[6] = Growth inhibition of human RXF631L cells after 48 hrs by sulforhodamine B assay; assay type: functional; conditions: RXF 631, 48 h; outline: as §2
ACHN = assay: Growth inhibition of human ACHN cells after 48 hrs by sulforhodamine B assay; assay type: functional; outline: as §2
OVCAR-8 = assay: Growth inhibition of human OVCAR8 cells after 48 hrs by sulforhodamine B assay; assay type: functional; conditions: OVCAR-8, 48 h; outline: as §2
SK-OV-3 = assay: Growth inhibition of human SKOV3 cells after 48 hrs by sulforhodamine B assay; assay type: functional; conditions: SK-OV-3, 48 h; outline: as §2
OVCAR-5 = assay: Growth inhibition of human OVCAR5 cells after 48 hrs by sulforhodamine B assay; assay type: functional; conditions: OVCAR-5, 48 h; outline: as §2
OVCAR-3 = assay: Growth inhibition of human OVCAR3 cells after 48 hrs by sulforhodamine B assay; assay type: functional; conditions: OVCAR-3, 48 h; outline: as §2
OVCAR-4 = assay: Growth inhibition of human OVCAR4 cells after 48 hrs by sulforhodamine B assay; assay type: functional; conditions: OVCAR-4, 48 h; outline: as §2
DMS-114 = assay: Growth inhibition of human DMS114 cells after 48 hrs by sulforhodamine B assay; assay type: functional; conditions: DMS-114, 48 h; outline: as §2
LOX IMVI = assay: Growth inhibition of human LOXIMVI cells after 48 hrs by sulforhodamine B assay; assay type: functional; outline: as §2
A549 = assay: Growth inhibition of human A549 cells after 48 hrs by sulforhodamine B assay; assay type: functional; conditions: A549, 48 h; outline: as §2
DMS-273 = assay: Growth inhibition of human DMS273 cells after 48 hrs by sulforhodamine B assay; assay type: functional; conditions: DMS-273, 48 h; outline: as §2
NCI-H460 = assay: Growth inhibition of human NCI-H460 cells after 48 hrs by sulforhodamine B assay; assay type: functional; conditions: NCI-H460, 48 h; outline: as §2
NCI-H226 = assay: Growth inhibition of human NCI-H226 cells after 48 hrs by sulforhodamine B assay; assay type: functional; conditions: NCI-H226, 48 h; outline: as §2
NCI-H522 = assay: Growth inhibition of human NCI-H522 cells after 48 hrs by sulforhodamine B assay; assay type: functional; conditions: NCI-H522, 48 h; outline: as §2
HCT-116 = assay: Growth inhibition of human HCT116 cells after 48 hrs by sulforhodamine B assay; assay type: functional; conditions: HCT-116, 48 h; outline: as §2
NCI-H23 = assay: Growth inhibition of human NCI-H23 cells after 48 hrs by sulforhodamine B assay; assay type: functional; conditions: NCI-H23, 48 h; outline: as §2
HCT-15 = assay: Growth inhibition of human HCT15 cells after 48 hrs by sulforhodamine B assay; assay type: functional; conditions: HCT-15, 48 h; outline: as §2
KM12 = assay: Growth inhibition of human KM12 cells after 48 hrs by sulforhodamine B assay; assay type: functional; conditions: KM12, 48 h; outline: as §2
HT-29 = assay: Growth inhibition of human HT-29 cells after 48 hrs by sulforhodamine B assay; assay type: functional; conditions: HT-29, 48 h; outline: as §2
SNB-78 = assay: Growth inhibition of human SNB78 cells after 48 hrs by sulforhodamine B assay; assay type: functional; conditions: SNB-78, 48 h; outline: as §2
[7] = Growth inhibition of human HCC2998 cells after 48 hrs by sulforhodamine B assay; assay type: functional; conditions: HCC 2998, 48 h; outline: as §2
SF-539 = assay: Growth inhibition of human SF539 cells after 48 hrs by sulforhodamine B assay; assay type: functional; conditions: SF-539, 48 h; outline: as §2
SNB-75 = assay: Growth inhibition of human SNB75 cells after 48 hrs by sulforhodamine B assay; assay type: functional; conditions: SNB-75, 48 h; outline: as §2
SF-295 = assay: Growth inhibition of human SF295 cells after 48 hrs by sulforhodamine B assay; assay type: functional; conditions: SF-295, 48 h; outline: as §2
U-251 = assay: Growth inhibition of human U251 cells after 48 hrs by sulforhodamine B assay; assay type: functional; conditions: U-251, 48 h; outline: as §2
SF-268 = assay: Growth inhibition of human SF268 cells after 48 hrs by sulforhodamine B assay; assay type: functional; conditions: SF-268, 48 h; outline: as §2
MCF7 = assay: Growth inhibition of human MCF7 cells after 48 hrs by sulforhodamine B assay; assay type: functional; conditions: MCF7, 48 h; outline: as §2
MDA-MB-231 = assay: Growth inhibition of human MDA-MB-231 cells after 48 hrs by sulforhodamine B assay; assay type: functional; conditions: MDA-MB-231, 48 h; outline: as §2
[8] = Growth inhibition of human BSY1 cells after 48 hrs by sulforhodamine B assay; assay type: functional; conditions: BSY-1, 48 h; outline: as §2
[9] = Growth inhibition of human HBC5 cells after 48 hrs by sulforhodamine B assay; assay type: functional; conditions: HBC5, 48 h; outline: as §2
[10] = Growth inhibition of human HBC4 cells after 48 hrs by sulforhodamine B assay; assay type: functional; conditions: HBC4, 48 h; outline: as §2
[11] = Octanol-water partition coefficient, log P of the compound by HPLC analysis; assay type: physicochemical
Outline: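 log P was estimated from HPLC retention, with column dead time measured using unretained formamide.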

[12] = biological target: T1, Protein kinase C delta type (Homo sapiens, UniProt Q05655); assay: Inhibition of [3H]PDBu binding to PKCdelta-C1A domain peptide (unknown origin)
Outline: (§3)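 Competitive [3H]PDBu binding used 14 or 40 nM PKCδ C1 peptide and 20 nM [3H]PDBu (19.6 Ci/mmol), in 50 mM Tris-maleate (pH 7.4 at 4 °C) with 50 µg/mL phosphatidylserine, 3 mg/mL bovine γ-globulin and varied inhibitor concentrations. IC50 was taken as 50% inhibition of specific binding. Ki was derived by the Sharkey–Blumberg method.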

[13] = biological target: T1, Protein kinase C delta type; assay: Inhibition of [3H]PDBu binding to PKCdelta-C1B domain peptide (unknown origin); outline: as §3

T1 sequence (Q05655 whole entry, the tested form may be a part): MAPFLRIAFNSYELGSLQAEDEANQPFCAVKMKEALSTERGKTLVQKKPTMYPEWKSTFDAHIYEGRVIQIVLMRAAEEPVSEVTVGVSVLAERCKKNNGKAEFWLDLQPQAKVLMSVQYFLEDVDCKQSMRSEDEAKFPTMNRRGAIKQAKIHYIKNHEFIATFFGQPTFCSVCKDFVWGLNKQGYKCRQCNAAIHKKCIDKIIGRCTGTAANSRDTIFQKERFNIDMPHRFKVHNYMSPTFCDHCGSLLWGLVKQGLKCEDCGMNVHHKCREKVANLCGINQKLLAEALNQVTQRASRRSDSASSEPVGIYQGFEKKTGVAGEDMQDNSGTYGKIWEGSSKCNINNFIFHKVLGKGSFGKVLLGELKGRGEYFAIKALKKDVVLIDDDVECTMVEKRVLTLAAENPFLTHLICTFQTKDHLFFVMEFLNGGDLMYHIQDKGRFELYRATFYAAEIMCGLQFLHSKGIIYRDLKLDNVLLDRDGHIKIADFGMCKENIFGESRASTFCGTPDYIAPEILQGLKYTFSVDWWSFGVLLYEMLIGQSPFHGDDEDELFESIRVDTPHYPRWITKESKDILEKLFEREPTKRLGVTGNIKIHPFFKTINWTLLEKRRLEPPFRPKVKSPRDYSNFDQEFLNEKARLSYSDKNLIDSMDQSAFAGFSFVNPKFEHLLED

## CC1(C)CC[C@@H]2CC(=O)O[C@@H](CO)CC(=O)O[C@@H]3C[C@@H](CCCCc4ccc(I)c(O)c4)O[C@@]1(C3)O2
[1]
  viability at 1 µM: 40%
[2]
  viability at 0.1 µM: 50%
Human gammaherpesvirus 4 [3]
  Activity: 2.3%
Human gammaherpesvirus 4 [4]
  Activity: 2.1%
PC-3
  GI50: 3.09 µM
DU-145
  GI50: 11.7 µM
MKN-74
  GI50: 11.7 µM
MKN-28
  GI50: 617 nM
MKN-45
  GI50: 11.7 µM
MKN-7
  GI50: 13.5 µM
St-4
  GI50: 933 nM
[5]
  GI50: 11.2 µM
[6]
  GI50: 12 µM
ACHN
  GI50: 10 µM
OVCAR-8
  GI50: 16.2 µM
SK-OV-3
  GI50: 14.8 µM
OVCAR-5
  GI50: 4.47 µM
OVCAR-3
  GI50: 6.31 µM
OVCAR-4
  GI50: 13.2 µM
DMS-114
  GI50: 10.7 µM
LOX IMVI
  GI50: 2880 nM
A549
  GI50: 3.31 µM
DMS-273
  GI50: 191 nM
NCI-H460
  GI50: 6.03 µM
NCI-H226
  GI50: 12 µM
NCI-H522
  GI50: 12 µM
HCT-116
  GI50: 10.2 µM
NCI-H23
  GI50: 11 µM
HCT-15
  GI50: 15.5 µM
KM12
  GI50: 10.5 µM
HT-29
  GI50: 14.5 µM
SNB-78
  GI50: 17 µM
[7]
  GI50: 1620 nM
SF-539
  GI50: 12 µM
SNB-75
  GI50: 12.3 µM
SF-295
  GI50: 4.07 µM
U-251
  GI50: 14.5 µM
SF-268
  GI50: 13.8 µM
MCF7
  GI50: 12.3 µM
MDA-MB-231
  GI50: 1580 nM
[8]
  GI50: 11 µM
[9]
  GI50: 15.8 µM
[10]
  GI50: 295 nM
[11]
  logP: 4.3
[12]
  Ki: 82 nM
[13]
  Ki: 1.3 nM

## CC1(C)CC[C@@H]2CC(=O)O[C@@H](CO)CC(=O)O[C@@H]3C[C@@H](CCCCc4cc(O)ccc4I)O[C@@]1(C3)O2
[1]
  viability at 1 µM: 50%
[2]
  viability at 0.1 µM: 50%
Human gammaherpesvirus 4 [3]
  Activity: 1.4%
Human gammaherpesvirus 4 [4]
  Activity: 1.3%
PC-3
  GI50: 4.68 µM
DU-145
  GI50: 12.9 µM
MKN-74
  GI50: 11.7 µM
MKN-28
  GI50: 813 nM
MKN-45
  GI50: 12 µM
MKN-7
  GI50: 11.5 µM
St-4
  GI50: 427 nM
[5]
  GI50: 10.7 µM
[6]
  GI50: 12.9 µM
ACHN
  GI50: 10.7 µM
OVCAR-8
  GI50: 16.2 µM
SK-OV-3
  GI50: 15.8 µM
OVCAR-5
  GI50: 5.13 µM
OVCAR-3
  GI50: 5.89 µM
OVCAR-4
  GI50: 13.8 µM
DMS-114
  GI50: 11 µM
LOX IMVI
  GI50: 2000 nM
A549
  GI50: 4.07 µM
DMS-273
  GI50: 251 nM
NCI-H460
  GI50: 10.5 µM
NCI-H226
  GI50: 12.6 µM
NCI-H522
  GI50: 11.7 µM
HCT-116
  GI50: 10.5 µM
NCI-H23
  GI50: 7.94 µM
HCT-15
  GI50: 15.1 µM
KM12
  GI50: 10.5 µM
HT-29
  GI50: 13.8 µM
SNB-78
  GI50: 15.1 µM
[7]
  GI50: 891 nM
SF-539
  GI50: 11 µM
SNB-75
  GI50: 10.5 µM
SF-295
  GI50: 6.31 µM
U-251
  GI50: 12.9 µM
SF-268
  GI50: 13.8 µM
MCF7
  GI50: 13.8 µM
MDA-MB-231
  GI50: 1550 nM
[8]
  GI50: 9.77 µM
[9]
  GI50: 15.8 µM
[10]
  GI50: 158 nM
[11]
  logP: 4.2
[12]
  Ki: 110 nM
[13]
  Ki: 4.6 nM
